Measured values reported in ChEMBL document CHEMBL3392996, “Non-transpeptidase binding arylthioether β-lactams active against Mycobacterium tuberculosis and Moraxella catarrhalis” (2015).
Values after ≈ are worked out from the molar mass of the structure shown. Active and inactive are the calls of the source. No cut-off for these calls is given here.

Tests used:
Moraxella catarrhalis [1] = experiment: Bactericidal activity against Moraxella catarrhalis clinical isolates incubated for 48 hrs by microdilution broth method and standard plating method; assay type: functional
Method in brief: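 Broth microdilution in Mueller-Hinton broth, 2-fold series from 500 to 15.6 μg/ml, with DMSO-only controls, 37 °C for 48 h. Wells showing no growth were plated (10 μL) on MH agar. MBC was the lowest concentration giving no growth on plating. Run in quadruplicate.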

Moraxella catarrhalis [2] = experiment: Antimicrobial activity against Moraxella catarrhalis clinical isolates incubated for 48 hrs by microdilution broth method; assay type: functional
Method in brief: (§1)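 Stocks in DMSO were diluted at least 10-fold into Mueller-Hinton broth, then 2-fold serially diluted in MH from 500 to 15.6 μg/ml. Bacteria were added, with DMSO-only dilution controls, and incubated at 37 °C for 48 h. Growth was scored at 24 and 48 h. MIC was the lowest concentration with no growth. Run in quadruplicate.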

[3] = test system: Mycobacterium tuberculosis; experiment: Antimicrobial activity against Mycobacterium tuberculosis H37Rv incubated for 48 hrs by microdilution broth method; assay type: functional
Escherichia coli [4] = experiment: Antimicrobial activity against Escherichia coli ATCC 25922 incubated for 48 hrs by microdilution broth method; assay type: functional, organism-based; method in brief: as §1
Citrobacter freundii [5] = experiment: Antimicrobial activity against AmpC producing Citrobacter freundii CITRO 21 incubated for 48 hrs by microdilution broth method; assay type: functional, organism-based; method in brief: as §1
Citrobacter freundii [6] = experiment: Antimicrobial activity against extended spectrum beta-lactamase producing Citrobacter freundii Citro 314 incubated for 48 hrs by microdilution broth method; assay type: functional, organism-based; method in brief: as §1
Klebsiella pneumoniae [7] = experiment: Antimicrobial activity against AmpC producing Klebsiella pneumoniae MISC 304 incubated for 48 hrs by microdilution broth method; assay type: functional, organism-based; method in brief: as §1
Escherichia coli [8] = experiment: Antimicrobial activity against extended spectrum beta-lactamase producing Escherichia coli MISC 262 incubated for 48 hrs by microdilution broth method; assay type: functional, organism-based; method in brief: as §1
Acinetobacter baumannii [9] = experiment: Antimicrobial activity against extended spectrum beta-lactamase and carbapenemase producing Acinetobacter baumannii L186 incubated for 48 hrs by microdilution broth method; assay type: functional, organism-based; method in brief: as §1
Acinetobacter baumannii [10] = experiment: Antimicrobial activity against extended spectrum beta-lactamase and carbapenemase producing Acinetobacter baumannii L185 incubated for 48 hrs by microdilution broth method; assay type: functional, organism-based; method in brief: as §1
Escherichia coli [11] = experiment: Antimicrobial activity against extended spectrum beta-lactamase and carbapenemase producing Escherichia coli ESBL L109 incubated for 48 hrs by microdilution broth method; assay type: functional, organism-based; method in brief: as §1
Staphylococcus aureus = experiment: Antimicrobial activity against Staphylococcus aureus ATCC 25923 incubated for 48 hrs by microdilution broth method; assay type: functional, organism-based; method in brief: as §1
Enterococcus faecalis = experiment: Antimicrobial activity against Enterococcus faecalis ATCC 29212 incubated for 48 hrs by microdilution broth method; assay type: functional, organism-based; method in brief: as §1
Escherichia coli [12] = experiment: Antimicrobial activity against broad spectrum beta-lactamase producing Escherichia coli GB 8 incubated for 48 hrs by microdilution broth method; assay type: functional, organism-based; method in brief: as §1
[13] = test system: Stenotrophomonas maltophilia; experiment: Antimicrobial activity against metallo beta-lactamases producing Stenotrophomonas maltophilia GM24 incubated for 48 hrs by microdilution broth method; assay type: functional, organism-based; method in brief: as §1
Klebsiella pneumoniae [14] = experiment: Antimicrobial activity against extended spectrum beta-lactamase and carbapenemase producing Klebsiella pneumoniae ESBL L174 incubated for 48 hrs by microdilution broth method; assay type: functional, organism-based; method in brief: as §1
Acinetobacter baumannii [15] = experiment: Antimicrobial activity against extended spectrum beta-lactamase and carbapenemase producing Acinetobacter baumannii L187 incubated for 48 hrs by microdilution broth method; assay type: functional, organism-based; method in brief: as §1
Klebsiella pneumoniae [16] = experiment: Antimicrobial activity against extended spectrum beta-lactamase and carbapenemase producing Klebsiella pneumoniae KPC L133 incubated for 48 hrs by microdilution broth method; assay type: functional, organism-based; method in brief: as §1
Klebsiella pneumoniae [17] = experiment: Antimicrobial activity against AmpC producing Klebsiella pneumoniae KLEB 249 incubated for 48 hrs by microdilution broth method; assay type: functional, organism-based; method in brief: as §1
Pseudomonas aeruginosa = experiment: Antimicrobial activity against Pseudomonas aeruginosa ATCC 27853 incubated for 48 hrs by microdilution broth method; assay type: functional, organism-based; method in brief: as §1
Escherichia coli [18] = experiment: Antimicrobial activity against broad spectrum beta-lactamase producing Escherichia coli MISC 206 incubated for 48 hrs by microdilution broth method; assay type: functional, organism-based; method in brief: as §1
Escherichia coli [19] = experiment: Antimicrobial activity against extended spectrum beta-lactamase and carbapenemase producing Escherichia coli ESBL L108 incubated for 48 hrs by microdilution broth method; assay type: functional, organism-based; method in brief: as §1

Structure (SMILES) | MBC (Moraxella catarrhalis [1]) [µg/mL] | MIC (Moraxella catarrhalis [2]) [µg/mL] | MIC [3] [µg/mL] | MIC (Escherichia coli [4]) | MIC (Citrobacter freundii [5]) | MIC (Citrobacter freundii [6]) | MIC (Klebsiella pneumoniae [7]) | MIC (Escherichia coli [8]) | MIC (Acinetobacter baumannii [9]) | MIC (Acinetobacter baumannii [10]) | MIC (Escherichia coli [11]) | MIC (Staphylococcus aureus) | MIC (Enterococcus faecalis) | MIC (Escherichia coli [12]) | MIC [13] | MIC (Klebsiella pneumoniae [14]) | MIC (Acinetobacter baumannii [15]) | MIC (Klebsiella pneumoniae [16]) | MIC (Klebsiella pneumoniae [17]) | MIC (Pseudomonas aeruginosa) | other results
CSc1ccc(SC2CC(=O)N2)cc1 (racemic) | 100 (≈ 444 µM) | 100 (≈ 444 µM) | > 100 | – | – | – | – | – | – | – | – | – | – | – | – | – | – | – | – | – | –
O=C1CC(Sc2cccc3ccccc23)N1 (racemic) | > 200 | 100 (≈ 436 µM) | > 250 | – | – | – | – | – | – | – | – | – | – | – | – | – | – | – | – | – | –
O=C1CC(Oc2ccc([N+](=O)[O-])cc2)N1 (racemic) | 50 (≈ 240 µM) | 50 (≈ 240 µM) | 25 (≈ 120 µM) | – | – | – | – | – | – | – | – | – | – | – | – | – | – | – | – | – | –
O=C1CC(Oc2ccc(C(F)(F)F)cc2)N1 (racemic) | 200 (≈ 865 µM) | 200 (≈ 865 µM) | 250 (≈ 1080 µM) | – | – | – | – | – | – | – | – | – | – | – | – | – | – | – | – | – | –
O=C1CC([Se]c2ccccc2)N1 (racemic) | 6.25 (≈ 27.6 µM) | 6.25 (≈ 27.6 µM) | 25 (≈ 111 µM) | – | – | – | – | – | – | – | – | – | – | – | – | – | – | – | – | – | –
O=C1CC(Sc2cccc(F)c2)N1C(=O)NCc1ccccc1 (racemic) | 100 (≈ 303 µM) | 25 (≈ 75.7 µM) | – | inactive | inactive | inactive | inactive | inactive | inactive | inactive | inactive | inactive | inactive | inactive | inactive | inactive | inactive | inactive | inactive | inactive | MIC (Escherichia coli [18]): inactive; MIC (Escherichia coli [19]): inactive
O=C1CC(Sc2ccc(F)cc2)N1C(=O)NCc1ccccc1 (racemic) | 25 (≈ 75.7 µM) | 25 (≈ 75.7 µM) | 6.25 (≈ 18.9 µM) | inactive | inactive | inactive | inactive | inactive | inactive | inactive | inactive | inactive | inactive | inactive | inactive | inactive | inactive | inactive | inactive | inactive | MIC (Escherichia coli [18]): inactive; MIC (Escherichia coli [19]): inactive
O=C1CC(Sc2ccc(F)cc2F)N1C(=O)NCc1ccccc1 (racemic) | 1.63 (≈ 4.68 µM) | 1.63 (≈ 4.68 µM) | 100 (≈ 287 µM) | – | – | – | – | – | – | – | – | – | – | – | – | – | – | – | – | – | –
O=C1CC(Sc2ccc(F)c(F)c2)N1C(=O)NCc1ccccc1 (racemic) | 25 (≈ 71.8 µM) | 12.5 (≈ 35.9 µM) | 6.25 (≈ 17.9 µM) | inactive | inactive | inactive | inactive | inactive | inactive | inactive | inactive | inactive | inactive | inactive | inactive | inactive | inactive | inactive | inactive | inactive | MIC (Escherichia coli [18]): inactive; MIC (Escherichia coli [19]): inactive
O=C1CC(Sc2c(F)c(F)c(F)c(F)c2F)N1C(=O)NCc1ccccc1 (racemic) | 6.25 (≈ 15.5 µM) | 3.1 (≈ 7.7 µM) | > 100 | – | – | – | – | – | – | – | – | – | – | – | – | – | – | – | – | – | –
O=C1CC(Sc2ccc(F)cc2Cl)N1C(=O)NCc1ccccc1 (racemic) | 25 (≈ 68.5 µM) | 12.5 (≈ 34.3 µM) | 25 (≈ 68.5 µM) | – | – | – | – | – | – | – | – | – | – | – | – | – | – | – | – | – | –
O=C1CC(Sc2ccc(F)c(Cl)c2)N1C(=O)NCc1ccccc1 (racemic) | 6.25 (≈ 17.1 µM) | 6.25 (≈ 17.1 µM) | 25 (≈ 68.5 µM) | – | – | – | – | – | – | – | – | – | – | – | – | – | – | – | – | – | –
O=C1CC(Sc2ccc(Cl)cc2Cl)N1C(=O)NCc1ccccc1 (racemic) | 6.25 (≈ 16.4 µM) | 3.13 (≈ 8.21 µM) | 25 (≈ 65.6 µM) | – | – | – | – | – | – | – | – | – | – | – | – | – | – | – | – | – | –
O=C1CC(Sc2cccc(C(F)(F)F)c2)N1C(=O)NCc1ccccc1 (racemic) | 6.25 (≈ 16.4 µM) | 3.12 (≈ 8.22 µM) | 25 (≈ 65.7 µM) | inactive | inactive | inactive | inactive | inactive | inactive | inactive | inactive | inactive | inactive | inactive | inactive | inactive | inactive | inactive | inactive | inactive | MIC (Escherichia coli [18]): inactive; MIC (Escherichia coli [19]): inactive
O=C1CC(Sc2ccc(C(F)(F)F)cc2)N1C(=O)NCc1ccccc1 (racemic) | 12.5 (≈ 32.9 µM) | 1.62 (≈ 4.27 µM) | 12.5 (≈ 32.9 µM) | inactive | inactive | inactive | inactive | inactive | inactive | inactive | inactive | inactive | inactive | inactive | inactive | inactive | inactive | inactive | inactive | inactive | MIC (Escherichia coli [18]): inactive; MIC (Escherichia coli [19]): inactive
O=C1CC(Sc2cc(C(F)(F)F)cc(C(F)(F)F)c2)N1C(=O)NCc1ccccc1 (racemic) | 6.25 (≈ 13.9 µM) | 6.25 (≈ 13.9 µM) | 6.25 (≈ 13.9 µM) | inactive | inactive | inactive | inactive | inactive | inactive | inactive | inactive | inactive | inactive | inactive | inactive | inactive | inactive | inactive | inactive | inactive | MIC (Escherichia coli [18]): inactive; MIC (Escherichia coli [19]): inactive
